Assay results: ChEMBL document CHEMBL3407360, “Proteasome inhibitors with pyrazole scaffolds from structure-based virtual screening” (J Med Chem, 2015)
Calls of active or inactive are those of the source. The rule behind the calls is not given here.

Columns and labels:
Homo sapiens [1] = species on record: Homo sapiens; test: Inhibition of human 20S proteasome chymotrypsin-like activity preincubated at 10 uM for 30 mins before substrate addition measured over 90 mins by fluorescence assay
BXPC-3 [2] = test: Cytotoxicity against human BxPC3 cells after 72 hrs; type: functional, cell-based
In short: (§1)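 Adherent lines, growing in log phase in DMEM or RPMI 1640 with 10% FBS, were plated at 7,000–10,000 cells/well. Compound was added 24 h later at the final concentration. Viability was measured after 72 h by CellTiter Glo luminescence or CellTiter 96 Aqueous One absorbance.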

Homo sapiens [3] = species on record: Homo sapiens; test: Induction of human 20S proteasome chymotrypsin-like activity preincubated at 10 uM for 30 mins before substrate addition measured over 90 mins by fluorescence assay
Liver = test: Metabolic stability in Balb/c mouse liver microsomes; type: ADME
In short: (§2)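 Compound at 1 µM was incubated with 0.5 mg/ml microsomal protein, either pooled Balb/c mouse or pooled human. The buffer was 100 mM Tris-HCl pH 7.4 with an NADPH-generating system (isocitrate, isocitrate dehydrogenase, MgCl2, NADP+). After 5 min preincubation at 37°C, reactions ran 0, 5, 10 or 20 min and were quenched with cold acetonitrile containing phenytoin internal standard. Parent remaining was measured by LC-MS/MS.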

BXPC-3 [4] = test: Cytotoxicity against carfilzomib-resistant human BxPC3 cells after 72 hrs; type: functional, cell-based
In short: (§3)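 Resistant BxPC-3 sublines were derived by about 6 months of stepwise increasing drug exposure. […] Compound was added 24 h after plating. Viability was read after 72 h by CellTiter Glo luminescence or CellTiter 96 Aqueous One.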

RPMI-8226 [5] = test: Inhibition of 20S proteasome chymotrypsin-like in human RPMI8226 cell extracts using Suc-LLVY-AMC as substrate preincubated at 1 to 10 uM for 30 mins before substrate addition by fluorescence assay; type: cell-free
In short: (§4)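 Cytosolic extracts of RPMI 8226 cells served as the proteasome source in place of purified enzyme. Extracts were preincubated with compound, and hydrolysis of Suc-LLVY-AMC (CT-L), Z-LLE-AMC (C-L) or Boc-LRR-AMC (T-L) was read by AMC fluorescence at ex 360/em 460 nm.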

Liver microsome = test: Metabolic stability in human liver microsomes; type: ADME; in short: as §2
RPMI-8226 [6] = test: Inhibition of 20S proteasome trypsin-like in human RPMI8226 cell extracts using Boc-LRR-AMC as substrate preincubated at 1 to 10 uM for 30 mins before substrate addition by fluorescence assay; type: cell-free; in short: as §4
BXPC-3 [7] = test: Cytotoxicity against bortezomib-resistant human BxPC3 cells after 72 hrs; type: functional, cell-based; in short: as §3
RPMI8266 = test: Cytotoxicity against human […] cells after 72 hrs; type: functional, cell-based
In short: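 Suspension RPMI 8226 cells were collected by centrifugation and plated at 10,000 cells/well in medium with 10% FBS. Compound was added 24 h later. Viability was read after 72 h by CellTiter Glo or CellTiter 96 Aqueous One.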

RPMI-8226 [8] = test: Inhibition of 20S proteasome caspase-like in human RPMI8226 cell extracts using Z-LLE-AMC as substrate preincubated at 1 to 10 uM for 30 mins before substrate addition by fluorescence assay; type: cell-free; in short: as §4
LNCaP [9] = test: Antitumor activity against human LNCAP cells xenografted in nude mouse assessed as tumor growth inhibition at 5 mg/kg, ip twice a week for 4 weeks; type: functional, organism-based; parameters: dose 5 mg/kg
In short: (§5)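 Male athymic BALB/c nude mice, six weeks old, implanted subcutaneously with LNCaP cells (2 x 10^6 cells/50 µL). At ~100 mm3 tumors, n=5/group received 5 mg/kg ip twice weekly for four weeks in 8% DMSO in HP-β-cyclodextrin and citrate. Tumor volume ((width)2 x length/2) and body weight were measured every 4 days. Tumors were excised and weighed at Day 30.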

RPMI-8226 [10] = test: Reversible inhibition of 20S proteasome in human RPMI8226 cell extracts assessed as dissociation half life compound preincubated for 30 mins followed by 25-fold dilution by jump dilution assay; type: cell-based
In short: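 RPMI 8226 lysate (30 µg protein) was incubated with 10 µM compound for 30 min at room temperature in 20S assay buffer. Baseline Suc-LLVY-AMC hydrolysis was recorded in a cuvette, then the mixture was rapidly diluted 25-fold in assay buffer and recovery of activity was monitored.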

LNCaP [11] = test: Cytotoxicity against human LNCAP cells after 72 hrs; type: functional, cell-based; in short: as §1
Mus musculus = test: Toxicity in human LNCAP cells xenografted nude mouse assessed as body weight loss at 5 mg/kg, ip twice a week for 4 weeks; type: organism-based; parameters: dose 5 mg/kg, route intraperitoneal; details: in vivo, 672 h; in short: as §5

SMILES	inhibition (Homo sapiens [1])	other results
Cc1ccc(OS(=O)(=O)c2cccc(C(F)(F)F)c2)c(-c2cc(-c3ccccc3)n(CC(=O)NCCN3CCOCC3)n2)c1	Active	–
Cc1ccc(OS(=O)(=O)c2cccc(C(F)(F)F)c2)c(-c2cc(-c3ccccc3)n(CC(=O)OCc3scnc3C)n2)c1	Active	–
Cc1ccc(OS(=O)(=O)c2cccc(C(F)(F)F)c2)c(-c2cc(-c3ccccc3)n(CC(=O)N[C@@H]3CCN(C)C3)n2)c1	Active	–
CC(=O)N1CC[C@@H](NC(=O)Cn2nc(-c3cc(C)ccc3OS(=O)(=O)c3cccc(C(F)(F)F)c3)cc2-c2ccccc2)C1	Active	–
Cc1ccc(OS(=O)(=O)c2cccc(C(F)(F)F)c2)c(-c2cc(-c3ccccc3)n(CC(=O)N(C)CC[C@@H](Oc3ccccc3)c3ccccc3)n2)c1	Active	–
Cc1ccc(OS(=O)(=O)c2cccc(C(F)(F)F)c2)c(-c2cc(C3CCCN(C(=O)N[C@@H]4CCNC4)C3)n(CCN[C@@H]3CCNC3)n2)c1 (some centres not stated)	–	Activity (BXPC-3 [2]): inactive
Cc1ccc(OS(=O)(=O)c2cccc(C(F)(F)F)c2)c(-c2cc(-c3ccccc3)n(CC(=O)OCc3cc(C)on3)n2)c1	Active	–
Cc1ccc(OS(=O)(=O)c2ccc(C(F)(F)F)nc2)c(-c2cc(-c3ccccc3)n(CCN[C@@H]3CCNC3)n2)c1	Active	–
Cc1ccc(OS(=O)(=O)c2cccc(C(F)(F)F)c2)c(-c2cc(-c3ccccc3)n(CC(=O)O)n2)c1	Active	–
Cc1ccc(OS(=O)(=O)c2ccc3c(c2)OCCO3)c(-c2cc(-c3ccccc3)n(CCN[C@@H]3CCNC3)n2)c1	Active	–
Cc1ccc(OS(=O)(=O)c2cccc(C(F)(F)F)c2)c(-c2cc(-c3ccccc3)n(CC(=O)NCC(C)(C)C)n2)c1	Active	–
Cc1ccc(OS(=O)(=O)c2ccc(F)c([N+](=O)[O-])c2)c(-c2cc(-c3ccccc3)n(CCN[C@@H]3CCNC3)n2)c1	Active	Activity (Homo sapiens [3]): 200%
Cc1ccc(OS(=O)(=O)c2cccc(C(F)(F)F)c2)c(-c2cc(-c3ccccc3)n(CC(=O)N[C@@H]3CCNC3)n2)c1	Active	Stability (Liver): Stable; Activity (BXPC-3 [4]): Active; inhibition (RPMI-8226 [5]): Active; Activity (BXPC-3 [2]): Active; Stability (Liver microsome): Stable; inhibition (RPMI-8226 [6]): inactive; Activity (BXPC-3 [7]): Active; Activity (RPMI8266): Active; inhibition (RPMI-8226 [8]): Active; TGI (LNCaP [9]): Active; T1/2 (RPMI-8226 [10]): 3.2 min; Activity (LNCaP [11]): Active; Activity (Mus musculus): Non-toxic
Cc1ccc(OS(=O)(=O)c2cccc(C(F)(F)F)c2)c(-c2cc(-c3ccccc3)n(CC(=O)N[C@@H]3CCN(C(=O)CN4CCOCC4)C3)n2)c1	Active	–
Cc1ccc(OS(=O)(=O)c2cccc(C(F)(F)F)c2)c(-c2cc(-c3ccccc3)n(CC(=O)NCCCN3CCCC3=O)n2)c1	Active	–
Cc1ccc(OS(=O)(=O)c2cc(F)c(Br)c(F)c2)c(-c2cc(-c3ccccc3)n(CCN[C@@H]3CCNC3)n2)c1	Active	–
Cc1ccc(OS(=O)(=O)c2cccc(C(F)(F)F)c2)c(-c2cc(-c3ccccc3)n(CC(=O)NCc3ccccc3)n2)c1	Active	–
Cc1ccc(OS(=O)(=O)c2cccc(C(F)(F)F)c2)c(-c2cc(-c3ccccc3)n(CC(=O)OCc3ccccc3)n2)c1	Active	–
Cc1ccc(OS(=O)(=O)c2cccc(C(F)(F)F)c2)c(-c2cc(-c3ccccc3)n(CC(=O)O[C@@H]3CCNC3)n2)c1	Active	–

SMILES	inhibition (Homo sapiens [1])	other results
Cc1ccc(OS(=O)(=O)c2ccc(Br)cc2OC(F)(F)F)c(-c2cc(-c3ccccc3)n(CCN[C@@H]3CCNC3)n2)c1	Active	–
Cc1ccc(OS(=O)(=O)c2cccc(C(F)(F)F)c2)c(-c2cc(-c3ccccc3)n(CC(=O)OCc3ccc(C)o3)n2)c1	Active	–
CC1=C(COC(=O)Cn2nc(-c3cc(C)ccc3OS(=O)(=O)c3cccc(C(F)(F)F)c3)cc2-c2ccccc2)Cc2ccccc21	Active	Activity (Homo sapiens [3]): 200%
Cc1ccc(OS(=O)(=O)c2cccc(C(F)(F)F)c2)c(-c2cc(-c3ccccc3)n(CC(=O)N(C)C)n2)c1	Active	–
CC(C)=CCOC(=O)Cn1nc(-c2cc(C)ccc2OS(=O)(=O)c2cccc(C(F)(F)F)c2)cc1-c1ccccc1	Active	–
Cc1ccc(OS(=O)(=O)c2cccc(C(F)(F)F)c2)c(-c2cc(C3CCCNC3)n(CCN[C@@H]3CCNC3)n2)c1 (some centres not stated)	–	Activity (BXPC-3 [2]): inactive
Cc1ccc(OS(=O)(=O)c2cccc(C(F)(F)F)c2)c(-c2cc(-c3ccccc3)n(CC(=O)N[C@H]3CCNC3)n2)c1	Active	–
Cc1ccc(OS(=O)(=O)c2cccc(Cl)c2)c(-c2cc(-c3ccccc3)n(CCN[C@@H]3CCNC3)n2)c1	Active	–
Cc1ccc(OS(=O)(=O)c2cccc(C(F)(F)F)c2)c(-c2cc(-c3ccccc3)n(CC(=O)NC(C)(C)CO)n2)c1	Active	–
Cc1ccc(OS(=O)(=O)c2cccc(C(F)(F)F)c2)c(-c2cc(-c3ccccc3)n(CC(=O)OCc3cccc(O)c3C)n2)c1	Active	–
Cc1ccc(OS(=O)(=O)c2cccc(C(F)(F)F)c2)c(-c2cc(-c3ccccc3)n(CC(=O)NC[C@@H]3CCCO3)n2)c1	Active	–
Cc1ccc(OS(=O)(=O)c2cccc(C(F)(F)F)c2)c(-c2cc(-c3ccccc3)n(CC(=O)N[C@@H]3CCN(C(=O)CCc4ccccc4)C3)n2)c1	Active	–
Cc1ccc(OC(=O)c2cccc(C(F)(F)F)c2)c(-c2cc(-c3ccccc3)n(CCN[C@@H]3CCNC3)n2)c1	Active	–
Cc1ccc(OS(=O)(=O)c2cccc(C(F)(F)F)c2)c(-c2cc(C3CCCCC3)n(CCN[C@@H]3CCNC3)n2)c1	–	Activity (BXPC-3 [2]): inactive
CCOCCS(=O)(=O)Oc1ccc(C)cc1-c1cc(-c2ccccc2)n(CCN[C@@H]2CCNC2)n1	Active	–
Cc1ccc(OCc2cccc(C(F)(F)F)c2)c(-c2cc(-c3ccccc3)n(CCN[C@@H]3CCNC3)n2)c1	Active	–
Cc1ccc(OS(=O)(=O)c2cccc(C(F)(F)F)c2)c(-c2cc(-c3ccccc3)n(CC(=O)NCc3cnccn3)n2)c1	Active	–
CC(C)C[C@H](NC(=O)[C@H](CCc1ccccc1)NC(=O)CN1CCOCC1)C(=O)N[C@@H](Cc1ccccc1)C(=O)N[C@@H](CC(C)C)C(=O)[C@@]1(C)CO1 [CARFILZOMIB]	–	Activity (Mus musculus): Toxic
